Data reported in PMC11309612 (Medicine, 2024).
Values joined by “and” are separate entries in the source; they are usually repeats but may differ in a detail not shown here. Identical values can stand only once. Like-named read-outs stand apart in the source and are kept apart here.

Assays:
[1] = tested on: U-87 MG human glioblastoma cells; assay: WST-1 antiproliferative assay in U-87 MG cells; format: cell-based; details: for IC50: read-out: IC50 according to WST-1 results; for % viability value at the highest concentration: WST-1, highest concentration (500 µM)
Procedure, shortened: (§1)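 U-87 MG glioblastoma cells or BJ foreskin fibroblasts were seeded at 3 × 10^3 per well and left 24 h. Test compound, freshly diluted in medium, was applied at 0.97–500 µM (ten concentrations) for 24 or 48 h. WST-1 reagent was added per kit and absorbance read at 540 nm. There were 7 wells per concentration and 3 independent experiments. The 0.1% DMSO control was set to 100% viability, and IC50 was derived from the % viability values.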

U-87 MG cells [2] = assay: Mitochondrial membrane integrity; format: cell-based, human; details: for Increase of mitochondrial depolarization levels compared to the control: IC50 concentration, 48th hour; for JC-1-positive cells % (lower quadrant), mitochondrial depolarization: JC-1, IC50 concentration, n = 3, mean ± SD, control 12.3 ± 2.0
Procedure, shortened: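 U-87 MG cells were treated for 48 h with 150 μM test compound or 45 μM comparator, with 0.1% DMSO as control. Cells were pelleted at 1200 rpm for 5 min and incubated in JC-1 working solution for 15 min at 37°C. They were washed, resuspended in kit assay solution and read by flow cytometry. Upper-quadrant (viable) and lower-quadrant (JC-1-positive, depolarised) percentages were recorded; n = 3, mean ± SD.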

U-87 MG cells [3] = assay: Annexin V and Propidium iodide staining apoptosis assay in flow cytometry; format: cell-based, human; details: for Increase of late apoptotic effects compared to U-87 MG control group: IC50 concentration, 48th hour
Procedure, shortened: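 U-87 MG cells were cultured in EMEM with 10% FBS, 1% penicillin-streptomycin and 1% L-glutamine at 37°C in 5% CO2. Cells were exposed for 48 h to 150 μM test compound or 45 μM comparator, with 0.1% DMSO as control. They were detached, pelleted and washed twice in cold PBS. Annexin V/PI staining ran 20 min at room temperature in the dark, then binding buffer was added and flow cytometry was read within 30 min. Quadrant %, n = 3, mean ± SD.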

[4] = tested on: BJ human healthy fibroblast cells; assay: WST-1 cytotoxicity assay in BJ cells; format: cell-based; details: for IC50: read-out: IC50 according to WST-1 results
Procedure, shortened: as §1

U-87 MG cells [5] = assay: Caspase-3 activation in flow cytometry; format: cell-based, human; details: for Caspase-3 levels compared to the control / Caspase-3-positive cells % (lower right quadrant): IC50 concentration; for Caspase-3 levels compared to the control: 48th hour; for Caspase-3-positive cells % (lower right quadrant): n = 3, mean ± SD, control 0.6 ± 0.3
Procedure, shortened: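 U-87 MG cells were seeded at 1 × 10^5 per well in 6-well plates and exposed for 48 h to 150 μM test compound or 45 μM comparator, with 0.1% DMSO as control. After a PBS wash, cells were fixed and permeabilised with cytofix/cytoperm for 20 min on ice, then stained with PE rabbit anti-active caspase-3 for 30 min at room temperature. Flow cytometry gave quadrant %; n = 3, mean ± SD.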

SMILES	IC50 ([1]; Homo sapiens, U-87 MG, 24 h)	IC50 ([1]; Homo sapiens, U-87 MG, 48 h)	viability at 45.68 µM (U-87 MG cells [2]; Homo sapiens, U-87 MG, 48 h, read-out: Viable cells % (upper quadrant))	Increase of mitochondrial depolarization levels compared to the control (U-87 MG cells [2])	JC-1-positive cells % (lower quadrant), mitochondrial depolarization (U-87 MG cells [2]; 48 h)	viability at 45.68 µM (U-87 MG cells [3]; Homo sapiens, U-87 MG, read-out: Viable cells % (lower left quadrant))	Increase of late apoptotic effects compared to U-87 MG control group (U-87 MG cells [3])	IC50 ([4]; Homo sapiens, BJ, 24 h)	IC50 ([4]; Homo sapiens, BJ, 48 h)	viability at 45.68 µM (U-87 MG cells [5]; Homo sapiens, U-87 MG, 48 h, read-out: Viable cells % (lower left quadrant))	Caspase-3 levels compared to the control (U-87 MG cells [5])	Caspase-3-positive cells % (lower right quadrant) (U-87 MG cells [5]; 48 h)	% viability value at the highest concentration ([1]; U-87 MG, 24 hours)	% viability value at the highest concentration ([1]; U-87 MG, 48 hours)	IC50 ([1]; U-87 MG cells, 24 h incubation)	IC50 ([1]; U-87 MG cells, 48 h incubation)	IC50 ([4]; BJ cells, 24 h incubation)	IC50 ([4]; BJ cells, 48 h incubation)	Cytotoxic effect on BJ cells ([4]; WST-1, especially at the 48th hour)
O=NN(CCCl)C(=O)NCCCl [Carmustine, carmustine]	40.6 µM	45.7 µM	41.4 ± 3.8%	~4.7 times	58.6 ± 3.80%	57.6 ± 6.96%	approximately 3 times	144 µM	81.4 µM	96.2 ± 0.9%	did not show any difference	3.8 ± 1.0%							
NC(=O)[C@H](CCCN=C(N)CCl)NC(=O)c1ccccc1 [Cl-amidine, chlorine-amidine]				approximately 4.5 times	54.7% and 54.7 ± 11.60%		2.5 times				did not show any difference	2.8 ± 0.9%	41.16%	35.64%	256 µM	150 µM	604 µM	549 µM	
O=P1(N(CCCl)CCCl)NCCCO1 (stereo not shown) [Cyclophosphamide, cyclophosphamide]	581 µM	580 µM						650 µM	3970 µM										did not have a cytotoxic effect
